According to ChEMBL document CHEMBL1125163, “Evolution of a series of peptidoleukotriene antagonists: synthesis and structure-activity relationships of 1,6-disubstituted indoles and indazoles” (J Med Chem, 1990):
Active and inactive are the calls of the source. The rule behind the calls is not given here.

tested on: not listed separately; test: pKB value of the compound; details: not given
How it was run: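 Guinea pig tracheal strips at 37 °C in Krebs buffer. Cumulative LTE4 concentration-response curves were built in log increments, with responses expressed as % of the maximum to 30 µM carbachol. Antagonist was incubated 30 min before the curve, with vehicle on paired controls. EC50 came from linear regression. KB = [antagonist]/(dose ratio − 1) by the Furchgott method. One curve per tissue.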

SMILES | pKB
CCCc1c(OCc2ccc(C(=O)O)cc2OC)ccc(C(C)=O)c1O | 6.4
CCCCCCOc1ccc(COc2ccccc2C(=O)O)cc1 | 5.1

organism: Cavia porcellus; test: (§1) Percent inhibition of the BaCl2 - induced contraction of guinea pig tracheal spirals at concentration of 100 uM; Not significant; format: functional; details: Trachea
How it was run: (§2)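 Guinea pig tracheal strips contracted with barium chloride. Compound was tested at 100 µM, and the read-out is percent inhibition of the BaCl2-induced contraction.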

SMILES | inhibition
CCCCC(CC)C(=O)Nc1ccc2cnn(Cc3ccc(C(=O)O)cc3OC)c2c1 (stereo unspecified) | inactive

organism: Cavia porcellus; test: Percent inhibition of the BaCl2 - induced contraction of guinea pig tracheal spirals at concentration of 100 uM; format: functional; details: Trachea; how it was run: as §2

SMILES | inhibition at 100 µM [%]
COc1cc(C(=O)O)ccc1Cn1ncc2ccc(NC(=O)OC3CCCC3)cc21 | 44
CCCCOC(=O)Nc1ccc2cnn(Cc3ccc(C(=O)O)cc3OC)c2c1 | 41

organism: Cavia porcellus; test: as §1; format: functional; details: Trachea; how it was run: as §2

SMILES | inhibition
CCC(C(=O)Nc1ccc2cnn(Cc3ccc(C(=O)O)cc3OC)c2c1)c1ccccc1 (stereo unspecified) | inactive

organism: Cavia porcellus; test: Percent inhibition of the LTE4- induced contraction of guinea pig tracheal spirals at concentration of 10 uM; Not significant; format: functional; details: Trachea
How it was run: (§3)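 Guinea pig trachea cut into spiral strips, each trachea split into paired sections. Tissue bath at 37 °C in modified Krebs buffer gassed with 95% O2/5% CO2, 2 g resting tension, 60 min stabilization. After reproducible responses to 10 nM LTE4, compound was added for 10 min, then LTE4 challenge repeated. Percent inhibition is the 2nd vs 3rd response, adjusted by subtracting the vehicle-treated paired section. Paired t test, p < 0.05.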

SMILES | inhibition
CCCCCC(=O)Nc1cccc2cnn(Cc3ccc(C(=O)O)cc3OC)c12 | inactive

organism: Cavia porcellus; test: Percent inhibition of the LTE4- induced contraction of guinea pig tracheal spirals at the concentration of 0.33 uM; format: functional; details: Trachea; how it was run: as §3

SMILES | inhibition at 0.33 µM [%]
CCC(C(=O)Nc1ccc2cnn(Cc3ccc(C(=O)O)cc3OC)c2c1)c1ccccc1 (stereo unspecified) | 30
CCCCC(CC)C(=O)Nc1ccc2cnn(Cc3ccc(C(=O)O)cc3OC)c2c1 (stereo unspecified) | 56
CCC(CC)OC(=O)Nc1ccc2ccn(Cc3ccc(C(=O)O)cc3OC)c2c1 | 31
COc1cc(C(=O)O)ccc1Cn1ccc2ccc(NC(=O)OC(C)C)cc21 | 24
CCC(C(=O)Nc1ccc2ccn(Cc3ccc(C(=O)O)cc3OC)c2c1)C1CCCCC1 (stereo unspecified) | 18
CCCCOC(=O)Nc1ccc2cnn(Cc3ccc(C(=O)O)cc3OC)c2c1 | 56
COc1cc(C(=O)O)ccc1Cn1ccc2ccc(NC(=O)CC3CCCCC3)cc21 | 53

tested on: Cavia porcellus; test: Percent protection was determined from the time delay to the onset of dyspnea compared to that of control guinea pig at a concentration of 126 uM/kg; format: functional; details: not given
How it was run: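 Conscious guinea pigs were pretreated ip with indomethacin (10 mg/kg) and propranolol (5 mg/kg). Compound was given orally in poly(ethylene glycol) 60 min before challenge with aerosolized 60 µM LTD4 for up to 5 min. End point was labored abdominal breathing, scored blind. % protection = (drug time − mean control time)/(max aerosol time − mean control time) × 100, with at least two vehicle animals per run.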

SMILES | Protection [%]
CCCCOC(=O)Nc1ccc2cnn(Cc3ccc(C(=O)O)cc3OC)c2c1 | 33

organism: Cavia porcellus; test: Percent inhibition of the LTE4- induced contraction of guinea pig tracheal spirals at the concentration of 1.0 uM; format: functional; details: Trachea; how it was run: as §3

SMILES | inhibition at 1 µM [%]
COc1cc(C(=O)O)ccc1Cn1ccc2ccc(NC(=O)OC3CC=CCC3)cc21 (stereo unspecified) | 47
COc1cc(C(=O)O)ccc1Cn1ccc2ccc(NC(=O)C(c3ccccc3)C3CCCC3)cc21 (stereo unspecified) | 27
CCCCCCOC(=O)Nc1ccc2ccn(Cc3ccc(C(=O)O)cc3OC)c2c1 | 30
CCCC(C(=O)Nc1ccc2ccn(Cc3ccc(C(=O)O)cc3OC)c2c1)C1CCCC1 (stereo unspecified) | 62

organism: Cavia porcellus; test: Percent inhibition of the LTE4- induced contraction of guinea pig tracheal spirals at the concentration of 1.0 uM; Not significant; format: functional; details: Trachea; how it was run: as §3

SMILES | inhibition
COc1cc(C(=O)O)ccc1Cn1ccc2ccc(NC(=O)OC3CCCCC3)cc21 | inactive

organism: Cavia porcellus; test: Percent inhibition of the LTE4- induced contraction of guinea pig tracheal spirals at the concentration of 3.3 uM; format: functional; details: Trachea; how it was run: as §3

SMILES | inhibition at 3.3 µM [%]
COc1cc(C(=O)O)ccc1Cn1ccc2ccc(NC(=O)OC(C)(C)C)cc21 | 10
COc1cc(C(=O)O)ccc1Cn1ccc2ccc(NC(=O)OC3CCOC3)cc21 (stereo unspecified) | 70
COc1cc(C(=O)O)ccc1Cn1ccc2ccc(NC(=O)C(C)c3ccccc3)cc21 (stereo unspecified) | 59
COc1cc(C(=O)O)ccc1Cn1ccc2ccc(NC(=O)C(C)(C)c3ccccc3)cc21 | 23
COc1cc(C(=O)O)ccc1Cn1ccc2ccc(NC(=O)C(c3ccccc3)c3ccccc3)cc21 | 38
COc1cc(C(=O)O)ccc1Cn1ccc2ccc(NC(=O)NC(C)(C)C)cc21 | 24
COc1cc(C(=O)O)ccc1Cn1ccc2ccc(NC(=O)NC3CCCCC3)cc21 | 34
COc1cc(C(=O)O)ccc1Cn1ccc2ccc(NC(=O)C(OC)c3ccccc3)cc21 (stereo unspecified) | 52
CCCCCCNC(=O)Nc1ccc2ccn(Cc3ccc(C(=O)O)cc3OC)c2c1 | 51

organism: Cavia porcellus; test: Percent inhibition of the LTE4- induced contraction of guinea pig tracheal spirals at the concentration of 5 uM; format: functional; details: Trachea; how it was run: as §3

SMILES | inhibition at 5 µM [%]
C/C=C/C=C/C(=O)Nc1ccc2ccn(Cc3ccc(C(=O)O)cc3OC)c2c1 | 28
CCCC(=O)Nc1ccc2ccn(Cc3ccc(C(=O)O)cc3OC)c2c1 | 42
CCCCCCCC(=O)Nc1ccc2ccn(Cc3ccc(C(=O)O)cc3OC)c2c1 | 53
COc1cc(C(=O)O)ccc1Cn1ccc2ccc(NC(=O)Cc3ccccc3)cc21 | 71
CCCCCCOc1ccc(COc2ccccc2C(=O)O)cc1 | 40

organism: Cavia porcellus; test: Percent inhibition of the LTE4- induced contraction of guinea pig tracheal spirals at the concentration of 5 uM; Not significant; format: functional; details: Trachea; how it was run: as §3

SMILES | inhibition
CCCCCCCCCCCC(=O)Nc1ccc2ccn(Cc3ccc(C(=O)O)cc3OC)c2c1 | inactive

tested on: not listed separately; test: Selectivity ratio of the compound; format: functional; details: not given

SMILES | Selectivity ratio
CCCc1c(OCc2ccc(C(=O)O)cc2OC)ccc(C(C)=O)c1O | 50
CCCCCCOc1ccc(COc2ccccc2C(=O)O)cc1 | 10

organism: Cavia porcellus; test: Percent inhibition of the LTE4- induced contraction of guinea pig tracheal spirals at the concentration of 0 uM; Not significant; format: functional; details: Trachea; how it was run: as §3

SMILES | inhibition
COc1cc(C(=O)O)ccc1Cn1ccc2ccc(NC(C)=O)cc21 | inactive

organism: Cavia porcellus; test: Percent inhibition of the LTE4- induced contraction of guinea pig tracheal spirals at the concentration of 0.1 uM; format: functional; details: Trachea; how it was run: as §3

SMILES | inhibition at 0.1 µM [%]
COc1cc(C(=O)O)ccc1Cn1ncc2ccc(NC(=O)OC3CCCC3)cc21 | 65
COc1cc(C(=O)O)ccc1Cn1ccc2ccc(NC(=O)CC3CCCC3)cc21 | 34
COc1cc(C(=O)O)ccc1Cn1ncc2ccc(NC(=O)CC3CCCC3)cc21 | 83
COc1cc(C(=O)O)ccc1Cn1ccc2ccc(NC(=O)OC3CCC3)cc21 | 27

organism: Cavia porcellus; test: Percent inhibition of the LTE4- induced contraction of guinea pig tracheal spirals at the concentration of 1 uM; format: functional; details: Trachea; how it was run: as §3

SMILES | inhibition at 1 µM [%]
CCC(C(=O)Nc1ccc2ccn(Cc3ccc(C(=O)O)cc3OC)c2c1)c1ccccc1 (stereo unspecified) | 65
CCCCC(CC)C(=O)Nc1ccc2ccn(Cc3ccc(C(=O)O)cc3OC)c2c1 (stereo unspecified) | 59
COc1cc(C(=O)O)ccc1Cn1ccc2ccc(NC(=O)C3CCCC3)cc21 | 58
COc1cc(C(=O)O)ccc1Cn1ccc2ccc(NC(=O)NC3CCCC3)cc21 | 73
CCCCNC(=O)Nc1ccc2ccn(Cc3ccc(C(=O)O)cc3OC)c2c1 | 39
CCCc1c(OCc2ccc(C(=O)O)cc2OC)ccc(C(C)=O)c1O | 38

tested on: Cysteinyl leukotriene receptor (Cavia porcellus); test: Inhibition of the LTE4- induced contraction of guinea pig tracheal spirals at 10 uM.; details: Trachea

SMILES | inhibition [%]
CCCCOC(=O)Nc1ccc2cn(Cc3ccc(C(=O)O)cc3OC)nc2c1 | 50
COc1cc(C(=O)O)ccc1Cn1ccc2ccc(NC(=O)CCCc3ccccc3)cc21 | 73
COc1cc(C(=O)O)ccc1Cn1ccc2ccc(NC(=O)Cc3ccc(C)cc3)cc21 | 29
CCN(CC)C(=O)Nc1ccc2ccn(Cc3ccc(C(=O)O)cc3OC)c2c1 | 19
CCCCCC(=O)Nc1cccc2c1ccn2Cc1ccc(C(=O)O)cc1OC | 29
COc1cc(C(=O)O)ccc1Cn1ccc2ccc(NC(=O)Cc3cccs3)cc21 | 77
COc1cc(C(=O)O)ccc1Cn1ccc2ccc(NC(=O)NCc3ccccc3)cc21 | 57
COc1cc(C(=O)O)ccc1Cn1ccc2ccc(NC(=O)c3ccccc3)cc21 | 14
COc1cc(C(=O)O)ccc1Cn1ccc2ccc(NC(=O)CCc3ccccc3)cc21 | 62
C#CCCC(=O)Nc1ccc2ccn(Cc3ccc(C(=O)O)cc3OC)c2c1 | 47
CCCCCC(=O)Nc1ccc2nn(Cc3ccccc3C(=O)O)cc2c1 | 13
CCC(C(=O)Nc1ccc2cn(Cc3ccc(C(=O)O)cc3OC)nc2c1)c1ccccc1 (stereo unspecified) | 22
COc1cc(C(=O)O)ccc1Cn1ccc2ccc(NC(=O)Cc3ccc(C(F)(F)F)cc3)cc21 | 13
COc1cc(C(=O)O)ccc1Cn1ccc2ccc(NC(=O)C(F)(F)C(F)(F)C(F)(F)F)cc21 | 40
CCCCCCNc1ccc2ccn(Cc3ccc(C(=O)O)cc3OC)c2c1 | 52
COc1cc(C(=O)O)ccc1Cn1ccc2ccc(NC(=O)Nc3ccccc3C(F)(F)F)cc21 | 42
CCCCCC(=O)Nc1ccc2cnn(Cc3ccc(C(=O)O)cc3)c2c1 | 62
CCCCC(C(=O)Nc1ccc2ccn(Cc3ccc(C(=O)O)cc3OC)c2c1)c1ccccc1 (stereo unspecified) | 34
CCCC/N=C(\S)Nc1ccc2ccn(Cc3ccc(C(=O)O)cc3OC)c2c1 | 18
COc1cc(C(=O)O)ccc1Cn1ccc2ccc(NC(=O)Cc3ccc(Cl)cc3)cc21 | 44

tested on: Cysteinyl leukotriene receptor (Cavia porcellus); test: Inhibition of the LTE4- induced contraction of guinea pig tracheal spirals at 10 uM; Not significant.; details: Trachea

SMILES | inhibition
CCCCCC(=O)Nc1ccc2cnn(Cc3ccccc3C(=O)O)c2c1 | inactive
COc1cc(C(=O)O)ccc1Cn1ccc2ccc(NC(=O)Nc3ccccc3)cc21 | inactive
COc1cc(C(=O)O)ccc1Cn1ccc2ccc(NS(=O)(=O)Cc3ccccc3)cc21 | inactive
CCCCCC(=O)Nc1ccc2c(cnn2Cc2ccc(C(=O)O)cc2)c1 | inactive
CCCCCC(=O)Nc1ccc2cn(Cc3ccccc3C(=O)O)nc2c1 | inactive
COc1cc(C(=O)O)ccc1Cn1ccc2ccc(NC(=O)CCCC(C)=O)cc21 | inactive
CCCCCCCCCC(=O)Nc1ccc2ccn(Cc3ccc(C(=O)O)cc3OC)c2c1 | inactive
COc1cc(C(=O)O)ccc1Cn1ccc2ccc(NC(=O)Cc3ccc(-c4ccccc4)cc3)cc21 | inactive
COc1cc(C(=O)O)ccc1Cn1ccc2ccc(NC(=O)Cc3ccc4ccccc4c3)cc21 | inactive
COC(=O)Nc1ccc2ccn(Cc3ccc(C(=O)O)cc3OC)c2c1 | inactive
CCCCCC(=O)Nc1ccc2cn(Cc3ccc(C(=O)O)cc3)nc2c1 | inactive
CCCCCC(=O)Nc1ccc2nn(Cc3ccc(C(=O)O)cc3)cc2c1 | inactive
COc1cc(C(=O)O)ccc1Cn1ccc2ccc(NC(=O)CCCCCNC(C)=O)cc21 | inactive
COc1cc(C(=O)O)ccc1Cn1ccc2ccc(NC(=O)CCCCCCC(=O)O)cc21 | inactive
CCCCCC(=O)Nc1ccc2c(cnn2Cc2ccccc2C(=O)O)c1 | inactive
CCCCCC(=O)N(C)c1ccc2ccn(Cc3ccc(C(=O)O)cc3OC)c2c1 | inactive
CCCCN(C)C(=O)Nc1ccc2ccn(Cc3ccc(C(=O)O)cc3OC)c2c1 | inactive
COc1cc(C(=O)O)ccc1Cn1ccc2ccc(NC(=O)Cc3ccc(OC)c(OC)c3)cc21 | inactive
